According to PubChem BioAssay AID489030 (Sanford-Burnham Center for Chemical Genomics, 2010):
Out of some 330,000 compounds screened, about 2,400 (0.73%) were called active. The sample as a whole holds a higher share of actives than the screen did. A number with no mark means an inactive call. The calls were made as follows: active = inhibition of at least 40% at 20 µM; inactive = the rest.

These compounds were tested against Apoptotic protease-activating factor 1 (Homo sapiens) (UniProt O14727) (assay: inhibitors of human Apaf-1 apoptosome, primary screen, biochemical, DEVD-Rh110 fluorescence, uHTS (AID 489030;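 also: plate controls were DMSO wells for no effect and DEVD-CHO caspase inhibitor wells for full effect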)). Settings: reconstituted apoptosome caspase-3 activity, at 20 µM, active compounds read high.
Chain of Apoptotic protease-activating factor 1 (Homo sapiens) (O14727 whole entry, looked up): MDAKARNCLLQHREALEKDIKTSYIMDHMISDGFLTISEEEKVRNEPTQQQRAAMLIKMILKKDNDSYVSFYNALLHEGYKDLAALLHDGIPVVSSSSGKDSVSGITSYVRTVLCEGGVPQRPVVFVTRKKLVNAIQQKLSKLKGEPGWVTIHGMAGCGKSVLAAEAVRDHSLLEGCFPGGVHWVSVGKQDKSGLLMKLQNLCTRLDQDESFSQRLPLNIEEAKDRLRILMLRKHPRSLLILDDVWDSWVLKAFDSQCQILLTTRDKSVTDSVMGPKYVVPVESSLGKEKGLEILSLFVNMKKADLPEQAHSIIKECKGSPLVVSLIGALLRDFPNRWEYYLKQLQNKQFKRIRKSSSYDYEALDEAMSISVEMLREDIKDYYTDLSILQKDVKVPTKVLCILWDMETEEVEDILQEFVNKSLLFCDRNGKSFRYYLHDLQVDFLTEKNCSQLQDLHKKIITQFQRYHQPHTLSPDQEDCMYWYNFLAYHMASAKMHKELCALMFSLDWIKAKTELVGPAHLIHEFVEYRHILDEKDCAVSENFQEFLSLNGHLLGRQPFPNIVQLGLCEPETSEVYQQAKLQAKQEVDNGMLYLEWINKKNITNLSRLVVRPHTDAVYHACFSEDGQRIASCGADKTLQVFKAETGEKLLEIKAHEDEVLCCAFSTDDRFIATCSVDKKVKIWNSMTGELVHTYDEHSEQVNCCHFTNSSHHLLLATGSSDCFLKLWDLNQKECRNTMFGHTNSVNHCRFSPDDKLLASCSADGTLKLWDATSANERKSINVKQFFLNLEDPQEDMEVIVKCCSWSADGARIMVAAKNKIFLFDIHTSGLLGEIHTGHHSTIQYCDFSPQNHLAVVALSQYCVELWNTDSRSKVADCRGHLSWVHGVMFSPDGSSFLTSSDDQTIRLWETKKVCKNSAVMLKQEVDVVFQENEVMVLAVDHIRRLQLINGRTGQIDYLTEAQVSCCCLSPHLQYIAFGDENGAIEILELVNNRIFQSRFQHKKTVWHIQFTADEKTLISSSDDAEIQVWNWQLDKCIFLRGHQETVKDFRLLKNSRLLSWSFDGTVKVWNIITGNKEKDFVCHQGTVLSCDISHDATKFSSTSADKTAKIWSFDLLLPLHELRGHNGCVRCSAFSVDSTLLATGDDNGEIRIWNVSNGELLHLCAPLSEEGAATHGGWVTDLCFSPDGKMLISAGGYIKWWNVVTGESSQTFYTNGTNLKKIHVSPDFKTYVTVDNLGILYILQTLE
How it was run: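 Material: biochemical Apaf-1 apoptosome reconstitution. Medium: Hepes buffer, pH 7.5. Also added: cytochrome c activation, bis-DEVD rhodamine 110 substrate. Timing: 30 min compound preincubation, 50 min activation, room temperature. Measured by: rhodamine 110 fluorescence at Ex 480/Em 540 nm.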
`Cc1nc2ccccc2nc(C)c1=NOCc1ccc(Cl)cc1Cl` showed an inhibition of 8.52%.
`CCCNC(=O)c1ccc(N2CCC3(CC2)CC(c2cccc(Br)c2)=NO3)c(NC(=O)c2ccco2)c1` gave an inhibition of 14.2%.
With `COc1ccc(S(=O)(=O)/N=C2\C=C(NS(=O)(=O)c3ccccc3)C(=O)c3ccccc32)cc1` the inhibition was 79.2% (active).
`CC(NC(=O)c1ccccc1SCC(=O)N1CCCC1)c1ccccc1` (configuration not stated) was tested, and the inhibition was 41.6% (active).
`CCc1nc(C)ccc1OCC(=O)N(CC)CC` gave an inhibition of -18.1%.
Compound `CC(=O)Nc1ccc(OCCC[n+]2cccc(C(=O)[O-])c2)cc1` has an inhibition of 0.989%.
For `CCN1C(=O)c2cccc3c(N)ccc1c23`, the inhibition was 97.1% (active).
`O=C(Nc1cccc(Cl)c1Cl)c1ccccc1NC(=O)C1CC=CCC1C(=O)O` (configuration not stated) gave an inhibition of -3.06%.
In the case of `CCOc1ccc(N(CC(=O)NCCc2ccc(OC)cc2)S(C)(=O)=O)cc1`, the inhibition was 5.5%.
`O=c1ccc2cc(S(=O)(=O)NCCCc3ccccc3)ccc2[nH]1` showed an inhibition of 0.38%.
In the case of `CCOc1cc(NC(=S)NCCCN(C)C)c(OCC)cc1NC(=O)C1CC1`, the inhibition was -14.8%.
With `COCCNC(=O)c1ccc(Cn2c(SCC(=O)NCC3CCCO3)nc3ccc(Br)cc3c2=O)cc1` (configuration not stated) the inhibition was -13.8%.
For `CC[N+](C)(CC)CCC[n+]1c(-c2ccccc2)c2cc(N)ccc2c2ccc(N)cc21`, the inhibition was 98.2% (active).
For `CCOC(=O)Nc1ccc2c(c1)N(C(=O)CN1CCN3CCCC3C1)c1ccccc1CC2` (configuration not stated), the inhibition was -1.68%.
In the case of `CCSc1sc(CC)cc1C=O`, the inhibition was -7.54%.
`O=C(/C=C/c1ccc([N+](=O)[O-])cc1)NCCSCc1ccco1` gave an inhibition of -3.53%.
For `O=C(N/N=C\c1cccnc1)c1cc(-c2ccccc2)nc2c(Cl)cccc12`, the inhibition was 40.1% (active).
`C=CC(=O)OCCOCCOCCOCCOC(=O)C=C` gave an inhibition of -5.63%.
In the case of `O=Cc1c(Cl)cccc1Cl`, the inhibition was -4.79%.
In the case of `C=CCC[C@H](Cc1ccc(F)cc1)C(=O)OC[C@@H](Cc1c[nH]c2ccccc12)NC(=O)[C@H](CC=C)CC(=O)N[C@H](CO)Cc1ccccc1`, the inhibition was 1.18%.
`CC(C)(C)NC(=O)CSC(=Nc1ccccc1F)NC#N` showed an inhibition of -0.507%.
For `CCCCNC(=O)C(C)N(CCN(C)C)C(=O)CCCN1C(=O)NC(c2ccc(Cl)cc2)C(C(=O)OCc2ccccc2)=C1C` (configuration not stated), the inhibition was 57.1% (active).
`CC(C)c1nc(SCC(=O)Nc2cccc(C(=O)O)c2)c2c3c(sc2n1)CCCC3` showed an inhibition of 7.92%.
Work on `CC(C)(C)NC(=O)CN(C(=O)c1csnn1)c1ccccc1-c1ccccc1` yielded an inhibition of -0.459%.
For `COc1cccc(-n2c(N)cc(=O)nc2SCC(=O)Nc2cc(C)on2)c1`, the inhibition was 0.469%.
In the case of `OCCN1CCOCCOCCN(CCO)CCN(CCO)CC1`, the inhibition was -5.95%.
With `C=C(C)CSc1nc(N)c2c3c(sc2n1)CCC3` the inhibition was -16.8%.
`CC(=O)OCC(COC(C)=O)OC(C)=O` showed an inhibition of 6.7%.
In the case of `COc1ccc(C2=NS(=O)(=O)N(C)C(C(=O)NC(C)c3ccccc3)=C2)cc1` (configuration not stated), the inhibition was 1.57%.
`O=C(CN1CCN(C2CCCCC2)CC1)Nc1ccccc1N1CCCCC1` showed an inhibition of 6.34%.
In the case of `O=c1nc(N/N=C/c2ccco2)cn[nH]1`, the inhibition was 2.62%.
`CCN1C(=NCc2ccc(OC)cc2)N[C@@H](CCc2ccccc2)[C@H](C(=O)NCc2ccc(OC)cc2)[C@H]1C` was tested, and the inhibition was 40.4% (active).
`Cc1ccc(/C=C(\C#N)C(=O)Nc2cccc3ncccc23)o1` showed an inhibition of -6.14%.
`O=c1c2ccccc2[nH]c(=S)n1CCN1CCC(=C(c2ccc(F)cc2)c2ccc(F)cc2)CC1` was tested, and the inhibition was 15.1%.
`COc1ccc(/C=N/Nc2cc(N3CCOCC3)nc(C)n2)c(OC)c1` was tested, and the inhibition was 0.02%.
Compound `CCCS(=O)(=O)C(=C1Nc2ccccc2N1)S(=O)(=O)CCC` has an inhibition of 8.61%.
`S=C(NCc1ccco1)NCc1ccccc1Cl` was tested, and the inhibition was 10.3%.
With `O=[N+]([O-])c1ccc(N(CCO)Cc2ccccc2)c([N+](=O)[O-])c1` the inhibition was 5.52%.
In the case of `CC(C)OC(=O)C(C#N)c1nc2ccccc2nc1N1CCN(Cc2ccccc2)CC1` (configuration not stated), the inhibition was 10.2%.
With `CC(NCc1ccccc1OC1CCCC1)c1ccccc1` (configuration not stated) the inhibition was -12%.
With `Cc1cc(NC(=O)C(C)SCC(=O)Nc2ccccc2N2CCCCC2)no1` (configuration not stated) the inhibition was 18.8%.
With `CCOC(=O)C1CCCN(C(=O)c2cccc(S(=O)(=O)N3CCOCC3)c2)C1` (configuration not stated) the inhibition was -8.74%.
